# Laboratory results: ChEMBL document CHEMBL1800047, “Design and synthesis of cyclic sulfonamides and sulfamates as new calcium sensing receptor agonists” (Bioorg Med Chem Lett, 2010)
# Positions count from the first letter of the chain named.
# How the values were obtained:
# Type in all cases: functional, cell-based
# [1] = target: T1, Extracellular calcium-sensing receptor (Rattus norvegicus) (UniProt P48442); test: Agonist activity at rat CaSR expressed in CHO cells assessed as increase of calcium-induced inositol phosphate accumulation at 10 uM after 24 hrs by HTRF assay relative to calcium
# T1 sequence (whole entry): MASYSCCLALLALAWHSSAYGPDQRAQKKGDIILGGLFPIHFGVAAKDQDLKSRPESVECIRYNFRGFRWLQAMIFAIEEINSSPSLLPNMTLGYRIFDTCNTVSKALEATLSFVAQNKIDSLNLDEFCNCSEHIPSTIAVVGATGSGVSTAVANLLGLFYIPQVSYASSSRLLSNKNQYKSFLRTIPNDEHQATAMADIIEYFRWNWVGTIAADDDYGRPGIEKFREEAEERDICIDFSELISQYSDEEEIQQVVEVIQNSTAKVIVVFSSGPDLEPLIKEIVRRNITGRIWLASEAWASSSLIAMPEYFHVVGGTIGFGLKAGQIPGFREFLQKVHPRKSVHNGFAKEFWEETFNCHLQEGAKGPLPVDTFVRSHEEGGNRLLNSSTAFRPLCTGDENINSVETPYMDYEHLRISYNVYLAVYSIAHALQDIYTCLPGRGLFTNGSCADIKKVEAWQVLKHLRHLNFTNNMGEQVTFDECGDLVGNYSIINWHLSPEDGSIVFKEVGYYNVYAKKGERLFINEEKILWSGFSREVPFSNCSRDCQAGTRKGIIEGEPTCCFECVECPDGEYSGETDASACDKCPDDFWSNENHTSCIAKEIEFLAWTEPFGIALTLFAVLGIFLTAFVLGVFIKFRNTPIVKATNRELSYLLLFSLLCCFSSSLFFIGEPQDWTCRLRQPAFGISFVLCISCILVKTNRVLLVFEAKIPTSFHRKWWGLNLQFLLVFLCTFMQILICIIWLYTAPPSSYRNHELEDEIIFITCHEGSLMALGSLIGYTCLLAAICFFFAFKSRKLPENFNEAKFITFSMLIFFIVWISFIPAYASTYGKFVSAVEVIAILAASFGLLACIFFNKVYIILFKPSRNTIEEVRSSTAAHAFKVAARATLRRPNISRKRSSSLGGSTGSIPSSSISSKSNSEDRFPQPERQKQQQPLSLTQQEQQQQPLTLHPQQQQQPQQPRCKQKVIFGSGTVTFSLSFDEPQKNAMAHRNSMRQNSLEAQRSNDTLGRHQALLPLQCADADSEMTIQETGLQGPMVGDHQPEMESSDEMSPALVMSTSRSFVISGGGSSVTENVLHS
# Method in brief: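 CHO cells stably expressing rat brain CaSR are grown in Ham's F-12 (0.3 mM Ca²⁺, 0.6 mM Mg²⁺) and seeded at 4 × 10⁴ cells/well. IP-One HTRF runs 24 h later: 10 min preincubation at 37 °C, then 10 µM compound (from 10 mM DMSO stock) with 3 mM Ca²⁺, 30 min at 37 °C. Values are % of 10 mM Ca²⁺ stimulation, mean with S.E.M.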
# [2] = test system: T2, Extracellular calcium-sensing receptor (Homo sapiens), P41180 [E837A]; test: Agonist activity at human CaSR E837A mutant expressed in HEK293 cells assessed as increase of calcium-induced inositol phosphate accumulation at 10 uM after 48 hrs by HTRF assay relative to calcium
# T2 sequence (whole entry): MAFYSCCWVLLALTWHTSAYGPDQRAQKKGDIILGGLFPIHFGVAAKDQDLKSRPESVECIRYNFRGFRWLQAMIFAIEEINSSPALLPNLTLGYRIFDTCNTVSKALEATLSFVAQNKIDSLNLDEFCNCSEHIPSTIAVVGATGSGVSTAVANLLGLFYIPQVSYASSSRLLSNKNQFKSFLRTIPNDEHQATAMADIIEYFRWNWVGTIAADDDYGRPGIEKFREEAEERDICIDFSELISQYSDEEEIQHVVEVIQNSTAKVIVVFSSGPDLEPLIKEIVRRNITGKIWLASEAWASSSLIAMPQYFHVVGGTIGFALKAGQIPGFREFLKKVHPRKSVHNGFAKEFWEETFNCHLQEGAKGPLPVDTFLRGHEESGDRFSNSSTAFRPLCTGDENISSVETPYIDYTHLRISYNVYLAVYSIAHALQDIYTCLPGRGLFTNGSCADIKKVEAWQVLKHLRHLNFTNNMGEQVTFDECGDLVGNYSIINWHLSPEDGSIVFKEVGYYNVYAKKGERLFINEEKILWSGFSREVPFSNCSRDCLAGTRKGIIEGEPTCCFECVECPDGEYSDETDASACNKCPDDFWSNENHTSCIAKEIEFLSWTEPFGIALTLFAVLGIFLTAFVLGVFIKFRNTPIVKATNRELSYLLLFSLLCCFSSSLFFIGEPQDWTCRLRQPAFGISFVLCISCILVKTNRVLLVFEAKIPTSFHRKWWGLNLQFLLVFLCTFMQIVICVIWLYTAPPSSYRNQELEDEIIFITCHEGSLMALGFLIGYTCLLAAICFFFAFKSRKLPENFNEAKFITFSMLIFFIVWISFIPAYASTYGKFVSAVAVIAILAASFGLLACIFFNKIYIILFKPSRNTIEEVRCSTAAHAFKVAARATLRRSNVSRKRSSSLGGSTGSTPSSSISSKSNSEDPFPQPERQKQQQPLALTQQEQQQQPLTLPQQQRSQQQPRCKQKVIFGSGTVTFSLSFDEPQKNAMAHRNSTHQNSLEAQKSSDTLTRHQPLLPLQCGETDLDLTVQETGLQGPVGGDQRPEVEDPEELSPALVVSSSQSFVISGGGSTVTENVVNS
# Method in brief: (§1)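 Wild-type or E837A mutant hCaSR (pcDNA3) transiently transfected into HEK293 cells (10⁷ cells, electroporation). Cells are plated on poly-D-lysine and assayed 48 h later. The assay uses a 10 min preincubation at 37 °C, then compound plus 3 mM Ca²⁺ for 30 min at 37 °C. IP-One HTRF read-out is 620/665 nm after 337 nm excitation. Values are % of 10 mM Ca²⁺ response, mean with S.E.M.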
# [3] = target: T3, Extracellular calcium-sensing receptor (Homo sapiens) (UniProt P41180); test: Agonist activity at human CaSR expressed in HEK293 cells assessed as increase of calcium-induced inositol phosphate accumulation at 10 uM after 48 hrs by HTRF assay relative to calcium; method in brief: as §1
# T3 sequence (whole entry): T2 sequence (whole entry) with A837E, Q1011E
Activity [1] [%],Activity [2] [%],Activity [3] [%],SMILES
13,–,–,C[C@@H](N[C@@H]1CNS(=O)(=O)c2ccccc21)c1cccc2ccccc12
57,11,58,"C[C@@H](NCC1NS(=O)(=O)c2ccccc21)c1cccc2ccccc12 (single isomer, unassigned; diastereomer 1)"
39,11,51,"C[C@@H](NCC1NS(=O)(=O)c2ccccc21)c1cccc2ccccc12 (single isomer, unassigned; diastereomer 2)"
30,–,–,C[C@@H](N[C@H]1CNS(=O)(=O)c2ccccc21)c1cccc2ccccc12
19,–,–,C[C@@H](NC[C@@H]1NS(=O)(=O)c2ccccc2-c2ccccc21)c1cccc2ccccc12
67,1,67,"C[C@@H](NC1CNS(=O)(=O)Oc2ccccc2C1)c1cccc2ccccc12 (single isomer, unassigned; diastereomer 1)"
76,27,65,"C[C@@H](NCC1Cc2ccccc2OS(=O)(=O)N1)c1cccc2ccccc12 (single isomer, unassigned; diastereomer 2)"
71,22,73,"C[C@@H](NCC1Cc2ccccc2S(=O)(=O)N1)c1cccc2ccccc12 (single isomer, unassigned; diastereomer 1)"
95,41,94,C[C@@H](NCc1cc2ccccc2[nH]1)c1cccc2ccccc12
75,3,70,"C[C@@H](NCC1CCc2ccccc2S(=O)(=O)N1)c1cccc2ccccc12 (single isomer, unassigned; diastereomer 1)"
69,10,64,"C[C@@H](NCC1Cc2ccccc2S(=O)(=O)N1)c1cccc2ccccc12 (single isomer, unassigned; diastereomer 2)"
85,51,75,"C[C@@H](NCC1Cc2ccccc2OS(=O)(=O)N1)c1cccc2ccccc12 (single isomer, unassigned; diastereomer 1)"
17,1,2,"C[C@@H](NC1CNS(=O)(=O)Oc2ccccc2C1)c1cccc2ccccc12 (single isomer, unassigned; diastereomer 2)"
37,1,40,"C[C@@H](NCC1CCc2ccccc2S(=O)(=O)N1)c1cccc2ccccc12 (single isomer, unassigned; diastereomer 2)"
29,–,–,C[C@@H](NC[C@H]1NS(=O)(=O)c2ccccc2-c2ccccc21)c1cccc2ccccc12
